Tests used:
[1] = folding enthalpy; higher = less favourable; fluorescence melt of hairpins on a sequencing array, two-state fit; details: sodium 0.088 M
Summary of the method: (§1)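 Folding enthalpy and melting temperature were estimated with bootstrapped two-state fits and combined across four replicates by inverse-variance weighting, with fitted temperatures raised by 9.35 °C to match UV melts. The data were Cy3 fluorescence of library hairpins, with annealed Cy3 and quencher oligos, on a sequenced MiSeq flow cell in 50 mM Na-HEPES pH 8.0, 25 mM NaCl, imaged in 2.5 °C steps up to 60 °C and normalised to pre-quench Cy3 and control constructs.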

[2] = melting temperature; fluorescence melt of hairpins on a sequencing array, two-state fit, raised by 9.35 °C to match UV melts; details: sodium 0.088 M
Summary of the method: as §1

GCGGGCTCGAAAGAGCGC (((..(((....))))))
folding enthalpy [1]: -10.2 kcal/mol
Tm [2]: 55 °C

GCGGGGATCCGC ((((....))))
folding enthalpy [1]: -19.9 kcal/mol
Tm [2]: 68.9 °C

GCGGGGCGAAAGCACAGC ((.(.((....)).).))
folding enthalpy [1]: -31.8 kcal/mol
Tm [2]: 65.4 °C

GCGGGGCGAAAGCCAAGC ((..(((....)))..))
folding enthalpy [1]: -27.7 kcal/mol
Tm [2]: 65 °C

GCGGGGCGAAAGCCAGGC ((..(((....)))..))
folding enthalpy [1]: -17.5 kcal/mol
Tm [2]: 59.1 °C

GCGGGGCGAAAGCCGAGC ((..(((....)))..))
folding enthalpy [1]: -24.9 kcal/mol
Tm [2]: 66.2 °C

GCGGGGCGCCGC ((((....))))
folding enthalpy [1]: -14.7 kcal/mol
Tm [2]: 66.1 °C

GCGGGGGGAAACCCCCAC (.(((((....))))).)
folding enthalpy [1]: -11.2 kcal/mol
Tm [2]: 46 °C

GCGGGGGGAAACCCCTGC ((.((((....)))).))
folding enthalpy [1]: -31.9 kcal/mol
Tm [2]: 61.9 °C

GCGGGGGGAAACTCCCGC (((((.(....).)))))
folding enthalpy [1]: -33.8 kcal/mol
Tm [2]: 68.4 °C

GCGGGGTTCCGC ((((....))))
folding enthalpy [1]: -18.7 kcal/mol
Tm [2]: 61.1 °C

GCGGGTGGAAACACCCAC (.(((((....))))).)
folding enthalpy [1]: -11.5 kcal/mol
Tm [2]: 48.7 °C

GCGGGTGGAAACGCCTGC ((.((.(....).)).))
folding enthalpy [1]: -28 kcal/mol
Tm [2]: 51.7 °C

GCGGTACGAAAGTAACGC (((.(((....))).)))
folding enthalpy [1]: -38.8 kcal/mol
Tm [2]: 67.7 °C

GCGGTAGGAAACTGTCGC (((..((....))..)))
folding enthalpy [1]: -30.3 kcal/mol
Tm [2]: 43.8 °C

GCGGTATACCGC ((((....))))
folding enthalpy [1]: -27.4 kcal/mol
Tm [2]: 60.7 °C

GCGGTATCGAAAGATCGC (((..(((....))))))
folding enthalpy [1]: -24.1 kcal/mol
Tm [2]: 47.1 °C

GCGGTCACCCGC ((((....))))
folding enthalpy [1]: -24.6 kcal/mol
Tm [2]: 56.2 °C

GCGGTCCACCGC ((((....))))
folding enthalpy [1]: -26.2 kcal/mol
Tm [2]: 68.5 °C

GCGGTCCCCCGC ((((....))))
folding enthalpy [1]: -21.9 kcal/mol
Tm [2]: 57.7 °C

GCGGTCGAAAGACGCCGC ((((((....)))..)))
folding enthalpy [1]: -19.9 kcal/mol
Tm [2]: 56.4 °C

GCGGTCGCGAAAGCGCGC (((..(((....))))))
folding enthalpy [1]: -16.1 kcal/mol
Tm [2]: 59.7 °C

GCGGTCGGAAACGACCAC (.(((((....))))).)
folding enthalpy [1]: -11.6 kcal/mol
Tm [2]: 48.4 °C

GCGGTCGTCCGC ((((....))))
folding enthalpy [1]: -31.1 kcal/mol
Tm [2]: 56.9 °C

GCGGTCTCCGC ((((...))))
folding enthalpy [1]: -29.1 kcal/mol
Tm [2]: 56.3 °C

GCGGTGACCGC ((((...))))
folding enthalpy [1]: -23.6 kcal/mol
Tm [2]: 56.6 °C

GCGGTGAGCCGC ((((....))))
folding enthalpy [1]: -23 kcal/mol
Tm [2]: 66.8 °C

GCGGTGCCGAAAGGCCGC (((..(((....))))))
folding enthalpy [1]: -19.4 kcal/mol
Tm [2]: 62.3 °C

GCGGTGCGAAAGCCACGC (((..((....))..)))
folding enthalpy [1]: -19.8 kcal/mol
Tm [2]: 61.5 °C

GCGGTGCGAAAGCCCTGC ((.(.((....)).).))
folding enthalpy [1]: -21.2 kcal/mol
Tm [2]: 49.5 °C

GCGGTGCGAAAGCCGCGC (((..((....))..)))
folding enthalpy [1]: -27.7 kcal/mol
Tm [2]: 68.9 °C

GCGGTGCGAAAGCTACGC (((..((....))..)))
folding enthalpy [1]: -33.5 kcal/mol
Tm [2]: 63.9 °C

GCGGTGCGAAAGCTCTGC ((.(.((....)).).))
folding enthalpy [1]: -20.2 kcal/mol
Tm [2]: 54.3 °C

GCGGTGCGAAAGCTTCGC (((..((....))..)))
folding enthalpy [1]: -16.4 kcal/mol
Tm [2]: 58.2 °C

GCGGTGCTCCGC ((((....))))
folding enthalpy [1]: -18.6 kcal/mol
Tm [2]: 56.1 °C

GCGGTGGACCGC ((((....))))
folding enthalpy [1]: -26.6 kcal/mol
Tm [2]: 59.6 °C

GCGGTGGGAAACCACTGC ((.((((....)))).))
folding enthalpy [1]: -38.9 kcal/mol
Tm [2]: 60.4 °C

GCGGTGTGCCGC ((((....))))
folding enthalpy [1]: -19.1 kcal/mol
Tm [2]: 67.6 °C

GCGGTTACGAAAGTACGC (((..(((....))))))
folding enthalpy [1]: -26.7 kcal/mol
Tm [2]: 48.4 °C

GCGGTTCGAAAGAATCGC (((.(((....))).)))
folding enthalpy [1]: -43.4 kcal/mol
Tm [2]: 66.4 °C

GCGGTTGCGAAAGCACGC (((..(((....))))))
folding enthalpy [1]: -19.9 kcal/mol
Tm [2]: 56.6 °C

GCGGTTGGAAACGACTGC ((.((.(....).)).))
folding enthalpy [1]: -15.3 kcal/mol
Tm [2]: 37.8 °C

GCGGTTGGAAACGATCGC (((.(.(....).).)))
folding enthalpy [1]: -28.5 kcal/mol
Tm [2]: 45.3 °C

GCGGTTTTCCGC ((((....))))
folding enthalpy [1]: -30.3 kcal/mol
Tm [2]: 58.4 °C

GCGTAACAACGC ((((....))))
folding enthalpy [1]: -27 kcal/mol
Tm [2]: 52.9 °C

GCGTAACGACGC ((((....))))
folding enthalpy [1]: -21.9 kcal/mol
Tm [2]: 51.4 °C

GCGTAAGAAATTACGC ((((((....))))))
folding enthalpy [1]: -40.4 kcal/mol
Tm [2]: 55.3 °C

GCGTAATCACGC ((((....))))
folding enthalpy [1]: -21.9 kcal/mol
Tm [2]: 52.7 °C

GCGTACAAACGC ((((....))))
folding enthalpy [1]: -21.5 kcal/mol
Tm [2]: 51.1 °C
